The source of these data is ChEMBL document CHEMBL1156410, “Design and synthesis of a combinatorial chemistry library of 7-acyl, 10-acyl, and 7,10-diacyl analogues of paclitaxel (taxol) using solid phase synthesis” (J Nat Prod, 2002).

Assay [1] can be described thus: Induction of tubulin polymerization at 10 uM by DAPI fluorescence method relative to control. The essentials: (§1)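 Microplate assay in PMEG buffer (100 mM PIPES, 1 mM MgSO₄, 2 mM EGTA, 0.1 mM GTP, pH 6.9) containing ligand; DAPI final 10 µM, tubulin final 5 µM. Fluorescence followed at 37 °C, excitation 360/40 nm, emission 460/40 nm. Change in fluorescence normalized to the curve of 10 µM paclitaxel standard. Samples in duplicate, triplicate or quadruplicate; concentrations over 2 orders of magnitude tested.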

A short description of assay [2]: Induction of tubulin polymerization at 0.1 uM by DAPI fluorescence method relative to control. Summed up: as §1
Assay [3] in a line: Induction of tubulin polymerization at 1 uM by DAPI fluorescence method relative to control. The essentials:
as §1

In the case of `C/C=C/C(=O)O[C@H]1C(=O)[C@]2(C)[C@@H](OC(=O)CCl)C[C@H]3OC[C@@]3(OC(C)=O)[C@H]2[C@H](OC(=O)c2ccccc2)[C@]2(O)C[C@H](OC(=O)[C@H](O)[C@@H](NC(=O)c3ccccc3)c3ccccc3)C(C)=C1C2(C)C`, the Activity in assay [1] came to 116%; in assay [2], 29%; in assay [3], 66%.

In the case of `CCC(=O)O[C@H]1C(=O)[C@]2(C)[C@@H](OC(=O)C3CC3)C[C@H]3OC[C@@]3(OC(C)=O)[C@H]2[C@H](OC(=O)c2ccccc2)[C@]2(O)C[C@H](OC(=O)[C@H](O)[C@@H](NC(=O)c3ccccc3)c3ccccc3)C(C)=C1C2(C)C`, the Activity in assay [1] was 113%; in assay [2] it was 6%; in assay [3], 62%.

As to `C/C=C/C(=O)O[C@H]1C(=O)[C@]2(C)[C@@H](OC(=O)C3CC3)C[C@H]3OC[C@@]3(OC(C)=O)[C@H]2[C@H](OC(=O)c2ccccc2)[C@]2(O)C[C@H](OC(=O)[C@H](O)[C@@H](NC(=O)c3ccccc3)c3ccccc3)C(C)=C1C2(C)C`, the Activity in assay [1] stood at 109%; in assay [2], 27%; in assay [3] it was 41%.

In the case of `CC(=O)O[C@@]12CO[C@@H]1C[C@H](OC(=O)C1CC1)[C@@]1(C)C(=O)[C@H](OC(=O)c3ccccc3)C3=C(C)[C@@H](OC(=O)[C@H](O)[C@@H](NC(=O)c4ccccc4)c4ccccc4)C[C@@](O)([C@@H](OC(=O)c4ccccc4)[C@H]21)C3(C)C`, the Activity was 91% in assay [1], 30% in assay [2] and 61% in assay [3].

`CCC(=O)O[C@H]1C(=O)[C@]2(C)[C@@H](OC(=O)CCl)C[C@H]3OC[C@@]3(OC(C)=O)[C@H]2[C@H](OC(=O)c2ccccc2)[C@]2(O)C[C@H](OC(=O)[C@H](O)[C@@H](NC(=O)c3ccccc3)c3ccccc3)C(C)=C1C2(C)C`: the Activity in assay [1] came out at 114%; in assay [2] it was 20%; in assay [3] it was 72%.

For the compound `CCC(=O)O[C@H]1C(=O)[C@@]2(C)[C@H]([C@H](OC(=O)c3ccccc3)[C@]3(O)C[C@H](OC(=O)[C@H](O)[C@@H](NC(=O)c4ccccc4)c4ccccc4)C(C)=C1C3(C)C)[C@]1(OC(C)=O)CO[C@@H]1C[C@@H]2O`, the results for the Activity in assay [1], in assay [2] and in assay [3] were 114%, 13% and 54%, respectively.

In the case of `CC(=O)O[C@@]12CO[C@@H]1C[C@H](OC(=O)C1CC1)[C@@]1(C)C(=O)[C@H](OC(=O)OCc3ccccc3)C3=C(C)[C@@H](OC(=O)[C@H](O)[C@@H](NC(=O)c4ccccc4)c4ccccc4)C[C@@](O)([C@@H](OC(=O)c4ccccc4)[C@H]21)C3(C)C`, the values for the Activity in assay [1], in assay [2] and in assay [3] were 53%, 10% and 26%, respectively.

With `CCC(=O)O[C@H]1C(=O)[C@]2(C)[C@@H](OC(=O)C=C(C)C)C[C@H]3OC[C@@]3(OC(C)=O)[C@H]2[C@H](OC(=O)c2ccccc2)[C@]2(O)C[C@H](OC(=O)[C@H](O)[C@@H](NC(=O)c3ccccc3)c3ccccc3)C(C)=C1C2(C)C`, the Activity turned out to be 120% in assay [1], 20% in assay [2] and 51% in assay [3].

Take `CC(=O)O[C@@]12CO[C@@H]1C[C@H](O)[C@@]1(C)C(=O)[C@H](OC(=O)c3ccccc3)C3=C(C)[C@@H](OC(=O)[C@H](O)[C@@H](NC(=O)c4ccccc4)c4ccccc4)C[C@@](O)([C@@H](OC(=O)c4ccccc4)[C@H]21)C3(C)C`: the Activity in assay [1] was 113%; in assay [2] it was 46%; in assay [3], 78%.

With `CC(=O)O[C@@]12CO[C@@H]1C[C@H](OC(=O)CCl)[C@@]1(C)C(=O)[C@H](OC(=O)c3ccccc3)C3=C(C)[C@@H](OC(=O)[C@H](O)[C@@H](NC(=O)c4ccccc4)c4ccccc4)C[C@@](O)([C@@H](OC(=O)c4ccccc4)[C@H]21)C3(C)C`, the results for the Activity in assay [1], in assay [2] and in assay [3] were 92%, 29% and 56%, respectively.
